Measurements reported in PMC5055850 (Bioorganic & medicinal chemistry, 2016).
Like-named read-outs stand apart in the source and are kept apart here.

What was measured:
Format in all cases: cell-based
[1] = tested on: human polymorphonuclear neutrophils (hPMN); assay: Ca2+ flux assay in human neutrophils; details: for EC50: Homo sapiens, Polymorphonuclear neutrophil, read-out: hPMN EC50
How it was run: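 Neutrophils from healthy donors' blood, purified by dextran sedimentation, Histopaque 1077 gradient and hypotonic red-cell lysis (>95% pure, >98% viable). Cells in HBSS− with 10 mM HEPES were loaded with Fluo-4 AM (1.25 µg/mL final) for 30 min at 37 °C, then plated at 2 × 10^5 cells/well. Fluorescence (485/538 nm) read every 5 s for 240 s at room temperature. Peak change normalized to 5 nM fMLF. EC50 from 5–6-point nonlinear regression, three experiments.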

[2] = target: T1, FPR1 (Homo sapiens, UniProt P21462); assay: Ca2+ flux assay in FPR1-HL60 cells; details: for Emax: read-out: FPR1-HL60 Efficacy
T1 sequence (P21462 1-350): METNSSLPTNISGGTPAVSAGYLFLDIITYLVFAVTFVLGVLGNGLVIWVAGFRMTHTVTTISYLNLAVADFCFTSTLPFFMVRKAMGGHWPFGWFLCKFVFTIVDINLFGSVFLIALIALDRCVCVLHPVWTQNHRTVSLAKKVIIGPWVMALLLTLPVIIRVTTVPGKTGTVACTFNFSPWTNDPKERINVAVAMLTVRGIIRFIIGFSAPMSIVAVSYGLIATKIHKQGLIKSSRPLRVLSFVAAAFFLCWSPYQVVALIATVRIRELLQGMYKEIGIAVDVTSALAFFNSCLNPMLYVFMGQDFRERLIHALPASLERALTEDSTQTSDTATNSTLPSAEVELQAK
How it was run: (§1)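 FPR1-, FPR2- or FPR3-transfected HL-60 cells grown in RPMI 1640 with 10% heat-inactivated FCS, 10 mM HEPES and G418 (1 mg/mL). Cells loaded with Fluo-4 AM (1.25 µg/mL final) for 30 min at 37 °C in the dark, then 2 × 10^5 cells/well. Fluorescence (ex 485/em 538 nm) read every 5 s for 240 s at room temperature. Peak rise over baseline normalized to 5 nM fMLF (FPR1) or 5 nM WKYMVm (FPR2, FPR3). EC50 from 5–6-point nonlinear fits, three independent experiments.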

[3] = target: T2, FPR2 (Homo sapiens, UniProt P25090); assay: Ca2+ flux assay in FPR2-HL60 cells; details: for EC50: HL-60 cells transfected with FPR2; for Emax: read-out: FPR2-HL60 Efficacy
T2 sequence (P25090 1-351): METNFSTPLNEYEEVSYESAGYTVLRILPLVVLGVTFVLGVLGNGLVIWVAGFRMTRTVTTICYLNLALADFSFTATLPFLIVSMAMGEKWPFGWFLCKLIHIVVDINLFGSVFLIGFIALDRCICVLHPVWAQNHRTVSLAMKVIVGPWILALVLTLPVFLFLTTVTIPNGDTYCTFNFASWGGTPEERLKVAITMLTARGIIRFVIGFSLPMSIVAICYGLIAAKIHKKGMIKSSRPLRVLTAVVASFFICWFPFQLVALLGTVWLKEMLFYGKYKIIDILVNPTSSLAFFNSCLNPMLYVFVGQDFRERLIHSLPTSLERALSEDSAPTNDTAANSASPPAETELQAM
How it was run: as §1

[4] = tested on: human neutrophils; assay: Cell migration; details: Neutrophil, 1 h, read-out: EC50 in migration assay
How it was run: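 Human neutrophils at 2 × 10^6 cells/mL in HBSS with 2% FBS, placed above a 5.0 µm polycarbonate membrane. Lower wells held test compound, DMSO (negative control) or 1 nM fMLF (positive control). Migration ran 60 min at 37 °C, 5% CO2. Migrated cells counted by ATP luminescence against neutrophil standard curves and expressed as % of spontaneous migration. EC50 from 5–6-point nonlinear fits; mean ± SD, three donors.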

[5] = target: T3, FPR3 (Homo sapiens, UniProt P25089); assay: Ca2+ flux assay in FPR3-HL60 cells; details: for FPR3-HL60 Efficacy: % of the response induced by 5 nM WKYMVm
T3 sequence (P25089 1-353): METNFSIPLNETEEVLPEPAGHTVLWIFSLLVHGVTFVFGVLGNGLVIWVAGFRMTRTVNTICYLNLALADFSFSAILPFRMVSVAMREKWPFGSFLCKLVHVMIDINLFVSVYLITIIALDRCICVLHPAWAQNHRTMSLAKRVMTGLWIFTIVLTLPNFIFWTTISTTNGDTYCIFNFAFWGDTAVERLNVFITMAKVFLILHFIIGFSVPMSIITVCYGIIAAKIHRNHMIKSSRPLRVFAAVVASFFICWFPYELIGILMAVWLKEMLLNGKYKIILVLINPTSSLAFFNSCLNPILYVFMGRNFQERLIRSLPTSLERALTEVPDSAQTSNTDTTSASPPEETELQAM
How it was run: as §1

[6] = tested on: mouse polymorphonuclear neutrophils (mPMN); assay: Ca2+ flux assay in mouse neutrophils; details: for mPMN Efficacy: % of the response induced by 5 nM WKYMVm; for EC50: read-out: mPMN EC50
How it was run: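 Neutrophils taken from BALB/c mouse tibia and femur bone marrow. Isolated on a 45/50/55/62/81% Percoll gradient (1600g, 30 min, 10 °C), then Histopaque 1119 to remove red cells, and kept in HBSS−. Ca2+ fluorescence (485/538 nm) monitored every 5 s for 240 s at room temperature after compound addition. Maximal change over baseline normalized to 5 nM WKYMVm. EC50 from 5–6-point nonlinear regression, three independent experiments.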

[7] = target: T4, mouse Fpr1 (Mus musculus, UniProt P33766); assay: Ca2+ flux assay in mFpr1-RBL cells; details: for mFpr1-RBL Efficacy: % of the response induced by 5 nM WKYMVm
T4 sequence (P33766 1-364): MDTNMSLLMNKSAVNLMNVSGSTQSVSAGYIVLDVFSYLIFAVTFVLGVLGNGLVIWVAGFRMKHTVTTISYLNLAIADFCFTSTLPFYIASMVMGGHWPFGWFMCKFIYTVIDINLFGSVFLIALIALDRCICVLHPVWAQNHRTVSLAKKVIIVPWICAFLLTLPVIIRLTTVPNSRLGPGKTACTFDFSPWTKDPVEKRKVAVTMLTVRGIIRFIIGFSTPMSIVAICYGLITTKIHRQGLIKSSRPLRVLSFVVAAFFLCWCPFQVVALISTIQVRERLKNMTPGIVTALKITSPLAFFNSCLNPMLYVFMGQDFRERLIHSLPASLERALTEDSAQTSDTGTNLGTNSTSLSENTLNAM
How it was run: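 RBL-2H3 cells carrying mouse Fpr1 were grown in DMEM with 20% FBS, 10 mM HEPES and G418 (250 µg/ml). Cells were loaded with Fluo-4 AM (1.25 µg/mL final, 30 min, 37 °C, dark) and plated at 2 × 10^5 cells/well. Fluorescence (485/538 nm) was read every 5 s for 240 s at room temperature after compound addition. Maximal rise over baseline normalized to 5 nM WKYMVm. EC50 from 5–6-point nonlinear fits, three experiments.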

[8] = target: T5, mouse Fpr2 (Mus musculus, UniProt O88536); assay: Ca2+ flux assay in mFpr2-RBL cells; details: for mFpr2-RBL Efficacy: % of the response induced by 5 nM WKYMVm
T5 sequence (O88536 1-351): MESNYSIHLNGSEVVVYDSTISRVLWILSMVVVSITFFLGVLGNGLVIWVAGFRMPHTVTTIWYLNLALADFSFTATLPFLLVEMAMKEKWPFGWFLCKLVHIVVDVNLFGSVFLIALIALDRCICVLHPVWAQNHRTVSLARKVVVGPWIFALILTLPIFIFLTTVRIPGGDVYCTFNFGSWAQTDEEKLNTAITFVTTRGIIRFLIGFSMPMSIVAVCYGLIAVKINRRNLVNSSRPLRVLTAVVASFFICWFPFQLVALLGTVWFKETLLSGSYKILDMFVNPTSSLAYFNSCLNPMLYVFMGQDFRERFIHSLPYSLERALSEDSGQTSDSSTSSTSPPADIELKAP
How it was run: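 RBL-2H3 cells stably expressing mouse Fpr2, grown in DMEM with 20% FBS, 10 mM HEPES and G418. Fluo-4 AM loaded (1.25 µg/mL final, 30 min, 37 °C, dark) in HBSS− with HEPES, then resuspended in HBSS with HEPES at 2 × 10^5 cells/well. Fluorescence (485/538 nm) read every 5 s for 240 s at room temperature. Peak rise over baseline was taken and EC50 fitted from 5–6-point curves. Mean of three experiments.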

[9] = Mus musculus, Polymorphonuclear neutrophil
[10] = % of the response induced by 5 nM fMLF

Row | Compound | EC50 [1] | EC50 [2] | Emax [2] | EC50 ([3]; FPR2-HL60 EC50, Ca2+ flux) | Emax [3] | EC50 [4] | EC50 [5] | FPR3-HL60 Efficacy [5] | mPMN Efficacy [6] | EC50 [6, 9] | mFpr1-RBL Efficacy [7] | other results
1 | COc1cccc(Nc2c(-c3ccn(C)n3)c(C)nn(CC(=O)Nc3ccc(Br)cc3)c2=O)c1 [Compound 27a, N-(4-Bromophenyl)-2-[5-(3-methoxyphenylamino)-3-methyl-4-(1-methyl-1H-pyrazol-3-yl)-6-oxo-6H-pyridazin-1-yl]acetamide] | 590 ± 210 nM | 3600 ± 280 nM | 130% | 590 ± 180 nM | 90% | 1100 ± 220 nM |  |  |  |  |  | 
2 | COc1ccc(Nc2c(-c3ccn(C)n3)c(C)nn(CC(=O)Nc3ccc(Br)cc3)c2=O)cc1 [Compound 27b, N-(4-Bromophenyl)-2-[5-(4-methoxyphenylamino)-3-methyl-4-(1-methyl-1H-pyrazol-3-yl)-6-oxo-6H-pyridazin-1-yl]acetamide] | 300 ± 44 nM | 4000 ± 890 nM | 115% | 35 ± 100 nM | 120% | 450 ± 170 nM | 670 ± 220 nM | 110% | 80% | 6 ± 1.9 µM | 25% | EC50 [7]: 18.5 ± 4.1 µM; EC50 [8]: 18.3 ± 3.8 µM; mFpr2-RBL Efficacy [8]: 35%
3 | Cc1nn(CC(=O)Nc2ccc(Br)cc2)c(=O)c(N)c1C(=O)C=CN(C)C [Compound 24] | 9300 ± 2300 nM | 5100 ± 1700 nM | 120% | 5700 ± 2300 nM | 50% |  |  |  | 50% | 13.5 ± 3.7 µM | 55% | EC50 [7]: 6.7 ± 2.1 µM; EC50 [8]: 9.4 ± 2.7 µM; mFpr2-RBL Efficacy [8]: 65%
4 | COc1cccc(Nc2c(C(C)=O)c(C)nn(CC(=O)Nc3ccc(Br)cc3)c2=O)c1 [Compound 8a, 2-[4-Acetyl-5-(3-methoxyphenylamino)-3-methyl-6-oxopyridazin-1(6H)-yl]-N-(4-bromophenyl)acetamide] | 36 ± 7 nM |  | 185% |  | 60% | 2200 ± 510 nM | 210 ± 44 nM | 150% |  |  |  | 
5 | CCc1c(C)nn(CC(=O)Nc2ccc(Br)cc2)c(=O)c1Nc1cccc(OC)c1 [Compound 13a, N-(4-Bromophenyl)-2-[4-ethyl-5-(3-methoxyphenylamino)-3-methyl-6-oxopyridazin-1(6H)-yl]acetamide] | 340 ± 110 nM | 180 ± 4 nM | 185% | 61 ± 22 nM | 35% |  | 460 ± 14 nM | 35% |  |  |  | 
6 | 1-[(4-Bromophenylcarbamoyl)-methyl]-5-(3-methoxyphenylamino)-1,6-dihydro-3-methyl-6-oxopyridazine-4-carboxylate [Compound 20] |  |  |  |  |  |  |  | 75% | 100% |  | 50% | hPMN Efficacy [1, 10]: 155%; FPR1-HL60 Efficacy [2, 10]: 130%; EC50 ([2]; read-out: FPR1-HL60 EC50, Ca2+ flux, HL-60 cells transfected with FPR1): 600 ± 100 nM; FPR2-HL60 Efficacy ([3]; % of the response induced by 5 nM WKYMVm): 115%; EC50 ([3]; read-out: FPR2-HL60 EC50, Ca2+ flux): 3100 ± 780 nM; EC50 ([5]; read-out: FPR3-HL60 EC50, Ca2+ flux, HL-60 cells transfected with FPR3): 17100 ± 4300 nM; EC50 ([6]; Ca2+ flux, mouse bone marrow neutrophils): 1 ± 0.34 µM; EC50 ([7]; read-out: mFpr1-RBL EC50, Ca2+ flux, RBL cells transfected with mouse Fpr1): 4.7 ± 1.3 µM
7 | C=Cc1c(C)nn(CC(=O)Nc2ccc(Br)cc2)c(=O)c1Nc1cccc(OC)c1 [Compound 15, N-(4-Bromophenyl)-2-[5-(3-methoxyphenylamino)-3-methyl-6-oxo-4-vinylpyridazin-1(6H)-yl]acetamide] | 840 ± 180 nM | 230 ± 70 nM | 120% | 110 ± 14 nM | 105% | 1200 ± 240 nM | 6000 ± 2100 nM | 75% | 30% | 22.8 ± 6.4 µM |  | 
